Test results taken from ChEMBL document CHEMBL4376826 (J Med Chem, 2020).
In brackets after ≈: the same amount, converted by molar mass. Activity calls are given as the source filed them. No cut-off for these calls is given here.

Columns and labels:
[1] = Induction of CYP2E1 enzymes in minipig assessed as increase in 11-hydroxylase activity at 500 mg/kg/day, po for 39 weeks relative to control; format: ADME, organism-based, Sus scrofa domesticus; conditions: pig, in vivo, 6552 h
[2] = Induction of CYP1A1/2 enzymes in male minipig assessed as increase in EROD enzyme activity at 500 mg/kg/day, po for 39 weeks relative to control; format: ADME, organism-based, Sus scrofa domesticus; conditions: pig, in vivo, 6552 h
Cytochrome P450 1A2 [3] = target: T1, Cytochrome P450 1A2 (Homo sapiens, UniProt P05177); assay: Drug metabolism assessed as human CYP1A2-mediated metabolism by measuring DHD1 formation; format: ADME; conditions: recombinant enzyme
T1 sequence (P05177 whole entry): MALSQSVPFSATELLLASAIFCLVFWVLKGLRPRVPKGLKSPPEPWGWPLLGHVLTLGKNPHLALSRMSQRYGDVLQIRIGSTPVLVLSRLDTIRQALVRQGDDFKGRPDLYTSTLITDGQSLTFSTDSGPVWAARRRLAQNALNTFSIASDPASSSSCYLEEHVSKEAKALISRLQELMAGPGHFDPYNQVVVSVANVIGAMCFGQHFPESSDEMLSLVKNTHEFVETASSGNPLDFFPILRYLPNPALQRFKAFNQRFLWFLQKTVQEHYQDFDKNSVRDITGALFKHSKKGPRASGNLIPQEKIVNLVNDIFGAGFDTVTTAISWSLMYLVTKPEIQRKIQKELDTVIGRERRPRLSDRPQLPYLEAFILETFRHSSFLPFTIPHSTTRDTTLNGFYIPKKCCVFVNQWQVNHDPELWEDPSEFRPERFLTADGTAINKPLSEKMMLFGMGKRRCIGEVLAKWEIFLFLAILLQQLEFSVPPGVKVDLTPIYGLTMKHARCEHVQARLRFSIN

[4] = Drug level in rat plasma at 2000 mg/kg, po measured after 24 hrs; format: ADME, organism-based; conditions: in vivo
[5] = Drug metabolism in rat plasma assessed as formation of O-glucuronide conjugate of aromatized diol at 2000 mg/kg, po dosed for 28 days; format: ADME, organism-based; conditions: in vivo, 672 h
[6] = Intrinsic clearance in human liver microsomes in presence of CYP2D6 inhibitor Quinidine; format: ADME, Microsome; conditions: with Quinidine (CYP2D6 inhibitor), read-out: CLH
Cytochrome P450 2D6 [7] = target: T2, Cytochrome P450 2D6 (Homo sapiens, UniProt P10635); assay: Drug metabolism assessed as human CYP2D6-mediated metabolism by measuring DHD1 formation; format: ADME; conditions: recombinant enzyme
T2 sequence (P10635 whole entry): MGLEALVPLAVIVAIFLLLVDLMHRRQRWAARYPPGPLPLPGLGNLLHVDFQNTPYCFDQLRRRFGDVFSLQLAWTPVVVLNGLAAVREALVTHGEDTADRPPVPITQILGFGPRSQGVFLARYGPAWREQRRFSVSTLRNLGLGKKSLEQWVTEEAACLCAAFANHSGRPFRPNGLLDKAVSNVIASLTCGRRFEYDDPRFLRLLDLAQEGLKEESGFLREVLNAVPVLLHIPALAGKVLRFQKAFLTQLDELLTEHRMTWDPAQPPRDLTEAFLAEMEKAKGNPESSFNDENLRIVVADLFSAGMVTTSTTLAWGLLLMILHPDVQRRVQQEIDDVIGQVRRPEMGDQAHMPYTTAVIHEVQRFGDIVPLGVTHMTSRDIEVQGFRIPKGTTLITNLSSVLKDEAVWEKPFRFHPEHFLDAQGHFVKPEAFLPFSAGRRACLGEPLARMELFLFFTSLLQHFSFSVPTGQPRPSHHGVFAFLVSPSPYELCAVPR

[8] = Protein binding in human plasma assessed as bound fraction; format: ADME, cell-free; conditions: read-out: PPB (converted)
How it was run: (§1)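 Binding measured in 100% plasma; reported as fraction bound.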

[9] = Intrinsic clearance in mouse liver S9 fraction; format: ADME, subcellular; conditions: read-out: CLH
Rattus norvegicus [10] = assay: Effect on total cytochrome P450 content in rat at 2000 mg/kg/day, po for 28 days; format: ADME, organism-based; conditions: in vivo, 672 h
How it was run: (§2)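 Rats dosed 2000 mg/kg/day by oral gavage for 28 days; liver microsomes prepared, microsomal protein concentration and total P450 content measured.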

[11] = Drug metabolism in rat plasma assessed as formation of glucuronide conjugate of dihydrodiol at 2000 mg/kg, po dosed for 28 days; format: ADME, organism-based; conditions: in vivo, 672 h
[12] = Induction of CYP2B enzymes in male minipig assessed as increase in PROD enzyme activity at 500 mg/kg/day, po for 39 weeks relative to control; format: ADME, organism-based, Sus scrofa domesticus; conditions: pig, in vivo, 6552 h
Cytochrome P450 2C9 = Cytochrome P450 2C9 (Homo sapiens, UniProt P11712); assay: Drug metabolism assessed as human CYP2C9-mediated metabolism by measuring DHD3 formation; format: ADME; conditions: recombinant enzyme
Sequence of Cytochrome P450 2C9 (P11712 whole entry): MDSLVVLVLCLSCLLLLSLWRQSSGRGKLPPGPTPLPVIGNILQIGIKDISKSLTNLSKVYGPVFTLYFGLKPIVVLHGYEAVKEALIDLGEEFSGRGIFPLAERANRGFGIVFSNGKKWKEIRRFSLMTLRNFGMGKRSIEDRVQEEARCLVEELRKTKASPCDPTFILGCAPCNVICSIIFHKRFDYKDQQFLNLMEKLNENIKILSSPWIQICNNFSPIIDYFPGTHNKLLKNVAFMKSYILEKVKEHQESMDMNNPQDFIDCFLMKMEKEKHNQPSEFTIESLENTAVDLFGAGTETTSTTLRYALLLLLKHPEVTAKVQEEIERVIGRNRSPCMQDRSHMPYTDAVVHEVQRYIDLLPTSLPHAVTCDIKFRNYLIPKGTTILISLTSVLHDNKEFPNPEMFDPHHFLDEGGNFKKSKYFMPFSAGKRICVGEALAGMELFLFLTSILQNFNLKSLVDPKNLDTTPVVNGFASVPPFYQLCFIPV

[13] = Drug metabolism in beta-naphthoflavone/phenobarbital-induced rat liver S9 fraction assessed as compound-D2 formation at 100 ug/ml in presence of NADPH measured after 4 hrs by UV-Vis spectroscopy; format: ADME, subcellular; conditions: s9, 4 h
[14] = Intrinsic clearance in human liver microsomes in presence of CYP1A inhibitor alpha-naphthoflavone; format: ADME, Microsome; conditions: with alpha-naphthoflavone (CYP1A inhibitor), read-out: CLH
CYP2C19 = CYP2C19 (Homo sapiens, UniProt P33261); assay: Drug metabolism assessed as human CYP2C19-mediated metabolism by measuring half life; format: ADME; conditions: human CYP2C19 enzyme
Sequence of CYP2C19 (P33261 whole entry): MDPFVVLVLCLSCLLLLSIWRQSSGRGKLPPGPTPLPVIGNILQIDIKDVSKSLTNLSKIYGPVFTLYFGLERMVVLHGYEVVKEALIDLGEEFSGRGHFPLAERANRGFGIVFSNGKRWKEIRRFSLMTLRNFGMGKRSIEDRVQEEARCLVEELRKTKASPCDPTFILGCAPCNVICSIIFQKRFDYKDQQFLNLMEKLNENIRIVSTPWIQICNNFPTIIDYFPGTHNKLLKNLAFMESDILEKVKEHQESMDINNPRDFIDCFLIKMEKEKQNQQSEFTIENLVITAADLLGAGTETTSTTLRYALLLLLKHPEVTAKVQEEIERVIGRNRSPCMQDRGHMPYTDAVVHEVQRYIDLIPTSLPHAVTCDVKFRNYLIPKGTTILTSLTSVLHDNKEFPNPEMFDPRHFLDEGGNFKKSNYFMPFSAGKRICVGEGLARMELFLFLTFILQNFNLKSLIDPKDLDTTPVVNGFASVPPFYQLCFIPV

[15] = Half life in mouse liver S9 fraction; format: ADME, subcellular
How it was run: (§3)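 Metabolic stability of the dihydrodiols measured in vitro with mouse and human liver S9 fractions and with mouse and human hepatocytes; half-life from substrate depletion.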

CYP2C8 = CYP2C8 (Homo sapiens, UniProt P10632); assay: Drug metabolism assessed as human CYP2C8-mediated metabolism by measuring half life; format: ADME; conditions: human CYP2C8 enzyme
Sequence of CYP2C8 (P10632 whole entry): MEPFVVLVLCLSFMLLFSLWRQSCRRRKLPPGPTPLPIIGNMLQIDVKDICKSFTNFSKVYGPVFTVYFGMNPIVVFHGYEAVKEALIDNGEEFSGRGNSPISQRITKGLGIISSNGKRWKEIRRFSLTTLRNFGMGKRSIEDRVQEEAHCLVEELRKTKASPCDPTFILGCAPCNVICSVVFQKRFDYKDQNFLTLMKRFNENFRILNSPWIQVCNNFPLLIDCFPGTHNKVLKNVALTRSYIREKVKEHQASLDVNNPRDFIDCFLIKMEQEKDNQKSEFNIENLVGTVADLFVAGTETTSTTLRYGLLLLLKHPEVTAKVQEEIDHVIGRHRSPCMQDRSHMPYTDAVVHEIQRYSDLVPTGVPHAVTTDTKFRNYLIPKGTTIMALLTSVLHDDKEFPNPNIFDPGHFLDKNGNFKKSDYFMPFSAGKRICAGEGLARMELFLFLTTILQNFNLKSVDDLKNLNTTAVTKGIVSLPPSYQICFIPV

[16] = Half life in human liver S9 fraction; format: ADME, subcellular; how it was run: as §3
[17] = Intrinsic clearance in human liver S9 fraction; format: ADME, subcellular; conditions: read-out: CLH
[18] = Intrinsic clearance in human liver microsomes; format: ADME, Microsome; conditions: read-out: CLH
Cytochrome P450 2C8 = Cytochrome P450 2C8 (Homo sapiens, UniProt P10632); assay: Drug metabolism assessed as human CYP2C8-mediated metabolism by measuring DHD3 formation; format: ADME; conditions: recombinant enzyme
Sequence of Cytochrome P450 2C8 (P10632 whole entry): as above

CYP2B6 = CYP2B6 (Homo sapiens, UniProt P20813); assay: Drug metabolism assessed as human CYP2B6-mediated metabolism by measuring half life; format: ADME; conditions: human CYP2B6 enzyme
Sequence of CYP2B6 (P20813 whole entry): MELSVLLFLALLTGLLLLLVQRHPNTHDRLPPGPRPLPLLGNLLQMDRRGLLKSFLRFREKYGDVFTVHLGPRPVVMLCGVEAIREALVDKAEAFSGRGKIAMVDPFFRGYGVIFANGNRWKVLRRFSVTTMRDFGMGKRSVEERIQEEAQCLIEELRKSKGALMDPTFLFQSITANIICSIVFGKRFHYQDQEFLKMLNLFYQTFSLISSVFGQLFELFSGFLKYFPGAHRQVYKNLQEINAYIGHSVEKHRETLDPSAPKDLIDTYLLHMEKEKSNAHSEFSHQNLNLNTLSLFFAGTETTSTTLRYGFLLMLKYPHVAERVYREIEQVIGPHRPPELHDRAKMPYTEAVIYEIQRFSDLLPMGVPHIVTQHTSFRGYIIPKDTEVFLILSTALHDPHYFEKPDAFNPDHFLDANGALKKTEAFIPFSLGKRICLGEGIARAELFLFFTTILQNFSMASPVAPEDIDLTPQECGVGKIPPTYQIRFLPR

[19] = Induction of CYP3A enzymes in minipig assessed as increase in testosterone hydroxylase activity at 500 mg/kg/day, po for 39 weeks relative to control; format: ADME, organism-based, Sus scrofa domesticus; conditions: pig, in vivo, 6552 h
Cytochrome P450 2B6 [20] = target: T3, Cytochrome P450 2B6 (Homo sapiens, UniProt P20813); assay: Drug metabolism assessed as human CYP2B6-mediated metabolism by measuring DHD1 formation; format: ADME; conditions: recombinant enzyme
T3 sequence (P20813 whole entry): as above

[21] = Permeability at pH 7.4 by PAMPA; format: ADME; conditions: read-out: permeability
[22] = Induction of CYP4A enzymes in minipig assessed as increase in 12-hydroxylase activity at 500 mg/kg/day, po for 39 weeks relative to control; format: ADME, organism-based, Sus scrofa domesticus; conditions: pig, in vivo, 6552 h
[23] = Effect on microsomal protein concentrations in minipig at 500 mg/kg/day, po for 39 weeks; format: ADME, organism-based, Sus scrofa domesticus; conditions: pig, in vivo, 6552 h
[24] = Protein binding in mouse plasma assessed as bound fraction; format: ADME, cell-free; conditions: read-out: PPB (converted); how it was run: as §1
[25] = Intrinsic clearance in human liver microsomes in presence of CYP2B6 inhibitor Ticlopidine; format: ADME, Microsome; conditions: with Ticlopidine (CYP2B6 inhibitor), read-out: CLH
[26] = Drug metabolism in beta-naphthoflavone/phenobarbital-induced rat liver S9 fraction assessed as compound-D1 formation at 100 ug/ml in presence of NADPH measured after 4 hrs by UV-Vis spectroscopy; format: ADME, subcellular; conditions: s9, 4 h
CYP2D6 = CYP2D6 (Homo sapiens, UniProt P10635); assay: Drug metabolism assessed as human CYP2D6-mediated metabolism by measuring half life; format: ADME; conditions: human CYP2D6 enzyme
Sequence of CYP2D6 (P10635 whole entry): as the sequence (P10635 whole entry) above

Cytochrome P450 2B6 [27] = target: T3, Cytochrome P450 2B6; assay: Drug metabolism assessed as human CYP2B6-mediated metabolism by measuring DHD3 formation; format: ADME; conditions: recombinant enzyme
Cytochrome P450 1A1 = Cytochrome P450 1A1 (Homo sapiens, UniProt P04798); assay: Drug metabolism assessed as human CYP1A1-mediated metabolism by measuring DHD3 formation; format: ADME; conditions: recombinant enzyme
Sequence of Cytochrome P450 1A1 (P04798 whole entry): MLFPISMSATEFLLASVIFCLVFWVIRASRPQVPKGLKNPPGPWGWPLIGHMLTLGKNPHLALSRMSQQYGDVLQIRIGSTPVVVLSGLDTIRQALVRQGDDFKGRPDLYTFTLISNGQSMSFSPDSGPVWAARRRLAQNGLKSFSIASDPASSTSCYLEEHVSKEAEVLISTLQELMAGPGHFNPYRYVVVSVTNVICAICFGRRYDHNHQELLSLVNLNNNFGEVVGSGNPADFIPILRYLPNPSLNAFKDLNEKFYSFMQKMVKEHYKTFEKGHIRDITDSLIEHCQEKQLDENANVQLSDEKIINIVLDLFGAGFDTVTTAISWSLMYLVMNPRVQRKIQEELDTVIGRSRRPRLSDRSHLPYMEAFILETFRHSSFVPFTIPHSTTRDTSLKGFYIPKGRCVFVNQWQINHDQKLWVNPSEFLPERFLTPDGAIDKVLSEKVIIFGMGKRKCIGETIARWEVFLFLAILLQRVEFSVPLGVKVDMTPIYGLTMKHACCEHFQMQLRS

[28] = tested on: UDP-glucuronosyltransferases (UGTs); assay: Drug metabolism assessed as human UGT-mediated metabolism by measuring half life for DHD3 formation; format: ADME, protein assay
CYP3A4 = CYP3A4 (Homo sapiens, UniProt P08684); assay: Drug metabolism assessed as human CYP3A4-mediated metabolism by measuring half life; format: ADME; conditions: human CYP3A4 enzyme
Sequence of CYP3A4 (P08684 whole entry): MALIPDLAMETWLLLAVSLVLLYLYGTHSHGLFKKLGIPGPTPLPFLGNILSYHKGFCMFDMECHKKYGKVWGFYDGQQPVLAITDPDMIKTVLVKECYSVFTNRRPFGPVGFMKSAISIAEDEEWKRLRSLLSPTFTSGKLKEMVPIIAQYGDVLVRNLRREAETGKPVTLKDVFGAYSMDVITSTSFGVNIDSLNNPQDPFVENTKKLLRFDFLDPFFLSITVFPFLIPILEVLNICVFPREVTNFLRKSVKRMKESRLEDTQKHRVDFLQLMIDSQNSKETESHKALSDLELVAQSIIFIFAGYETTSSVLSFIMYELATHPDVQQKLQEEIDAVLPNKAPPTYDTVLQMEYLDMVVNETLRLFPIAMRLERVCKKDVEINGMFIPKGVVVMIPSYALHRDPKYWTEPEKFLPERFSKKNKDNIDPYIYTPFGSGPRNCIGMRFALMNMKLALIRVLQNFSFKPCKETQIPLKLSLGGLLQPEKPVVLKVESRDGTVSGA

CYP1A2 = CYP1A2 (Homo sapiens, UniProt P05177); assay: Drug metabolism assessed as human CYP1A2-mediated metabolism by measuring half life; format: ADME; conditions: human CYP1A2 enzyme
CYP2C9 = CYP2C9 (Homo sapiens, UniProt P11712); assay: Drug metabolism assessed as human CYP2C9-mediated metabolism by measuring half life; format: ADME; conditions: human CYP2C9 enzyme
Sequence of CYP2C9 (P11712 whole entry): as the sequence (P11712 whole entry) above

Cytochrome P450 2C19 = Cytochrome P450 2C19 (Homo sapiens, UniProt P33261); assay: Drug metabolism assessed as human CYP2C19-mediated metabolism by measuring DHD3 formation; format: ADME; conditions: recombinant enzyme
Sequence of Cytochrome P450 2C19 (P33261 whole entry): as the sequence (P33261 whole entry) above

Cytochrome P450 1A2 [29] = target: T1, Cytochrome P450 1A2; assay: Inhibition of CYP1A2 in human liver microsomes; format: ADME
CYP1A1 = CYP1A1 (Homo sapiens, UniProt P04798); assay: Drug metabolism assessed as human CYP1A1-mediated metabolism by measuring half life; format: ADME; conditions: human CYP1A1 enzyme
Sequence of CYP1A1 (P04798 whole entry): as the sequence (P04798 whole entry) above

Cytochrome P450 2D6 [30] = target: T2, Cytochrome P450 2D6; assay: Drug metabolism assessed as human CYP2D6-mediated metabolism by measuring DHD3 formation; format: ADME; conditions: recombinant enzyme
Cytochrome P450 3A4 = Cytochrome P450 3A4 (Homo sapiens, UniProt P08684); assay: Drug metabolism assessed as human CYP3A4-mediated metabolism by measuring DHD3 formation; format: ADME; conditions: recombinant enzyme
Sequence of Cytochrome P450 3A4 (P08684 whole entry): as the sequence (P08684 whole entry) above

[31] = Kinetic aqueous solubility of the compound; format: physicochemical; conditions: buffer; read-out: Kinetic_solubility
Cytochrome P450 1A2 [32] = target: T1, Cytochrome P450 1A2; assay: Drug metabolism assessed as human CYP1A2-mediated metabolism by measuring DHD3 formation; format: ADME; conditions: recombinant enzyme
Homo sapiens = species: Homo sapiens; assay: Substrate activity at MDR4 (unknown origin)
[33] = Effect on total cytochrome P450 content in minipig at 500 mg/kg/day, po for 39 weeks; format: ADME, organism-based, Sus scrofa domesticus; conditions: pig, in vivo, 6552 h
[34] = Drug metabolism in human liver microsomes assessed as metabolite retention time incubation for 45 mins; format: ADME, Microsome; conditions: 0.75 h
How it was run: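 Incubation of substrate in pooled male and female human liver microsomes for 45 min; parent and metabolite resolved by LC-MS, metabolite identified by retention time and [M+H]+ ion.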

Rattus norvegicus [35] = assay: Effect on microsomal protein concentrations in rat at 2000 mg/kg/day, po for 28 days; format: ADME, organism-based; conditions: in vivo, 672 h; how it was run: as §2

CCS(=O)(=O)c1ccc2oc(-c3ccc4ccccc4c3)nc2c1 [EZUTROMID]
Activity [1]: Not Active | Activity [2]: Not Active | Drug metabolism (Cytochrome P450 1A2 [3]): Metabolite_Detected | Drug uptake [4]: 38 to 89% | Drug metabolism [5]: Metabolite_Detected | microsomal CLint [6]: 35.1 µL/min/mg | Drug metabolism (Cytochrome P450 2D6 [7]): Metabolite_Detected | fraction unbound [8]: 0.01 | microsomal CLint [9]: 19 µL/min/mg | Activity (Rattus norvegicus [10]): Non-Toxic | Drug metabolism [11]: Metabolite_Detected | Activity [12]: Not Active | Drug metabolism (Cytochrome P450 2C9): Metabolite_Notdetected | Drug metabolism [13]: Metabolite_Detected | microsomal CLint [14]: 5.06 µL/min/mg | half-life (CYP2C19): ≥ 3 h | half-life [15]: 1.23 h | half-life (CYP2C8): ≥ 3 h | half-life [16]: 1.68 h | microsomal CLint [17]: 14 µL/min/mg | microsomal CLint [18]: 50.7 µL/min/mg | Drug metabolism (Cytochrome P450 2C8): Metabolite_Notdetected | half-life (CYP2B6): ≥ 3 h | Activity [19]: Not Active | Drug metabolism (Cytochrome P450 2B6 [20]): Metabolite_Detected | Papp [21]: 9.5 ×10⁻⁶ cm/s | Activity [22]: Not Active | Activity [23]: Non-Toxic | fraction unbound [24]: 0.005 | microsomal CLint [25]: 21.4 µL/min/mg | Drug metabolism [26]: Metabolite_Detected | half-life (CYP2D6): ≥ 3 h | Drug metabolism (Cytochrome P450 2B6 [27]): Metabolite_Notdetected | Drug metabolism (Cytochrome P450 1A1): Metabolite_Notdetected | t1/2 [28]: > 4 h | half-life (CYP3A4): ≥ 3 h | half-life (CYP1A2): 2.62 min | half-life (CYP2C9): ≥ 3 h | Drug metabolism (Cytochrome P450 2C19): Metabolite_Notdetected | IC50 (Cytochrome P450 1A2 [29]): 5.4 µM | half-life (CYP1A1): 2.16 min | Drug metabolism (Cytochrome P450 2D6 [30]): Metabolite_Notdetected | Drug metabolism (Cytochrome P450 3A4): Metabolite_Notdetected | solubility kinetic [31]: 1 to 2 µM (≈ 0.337 to 0.675 µg/mL) | Drug metabolism (Cytochrome P450 1A2 [32]): Metabolite_Notdetected | Activity (Homo sapiens): inactive | Activity [33]: Non-Toxic | Retention_time [34]: 5.7 min | Activity (Rattus norvegicus [35]): Non-Toxic
